Bioassay records as filed in PubChem.
Only some compounds are listed: those with a hit (about 4.1% of all), similar ones and a draw of the others.
KCNQ1 act: potentiators or activators of KCNQ1 channel, primary screen, cell-based, thallium flux, high-throughput | Potassium voltage-gated channel subfamily KQT member 1 (Homo sapiens), P51787 | CHO-K1 KCNQ1, thallium flux FluxOR fluorescence; active compounds read high | B-score at 10 µM | hit rate 0.35% among 310,000 | AID 2648, 2010;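 active means fluorescence ratio B-score, a plate-corrected score, at least three library SD, with initial intensity B-score within 5 SD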
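Assay system: CHO-K1 cells stably expressing KCNQ1; Medium: assay buffer with matched DMSO; Also added: K+/Tl+ depolarizing stimulus; Dosing: single dose; Timing: dye 90 min, compound 20 min, room temperature; Measured by: kinetic FluxOR thallium fluorescence, 10-s 1-Hz baseline, 110-s post-stimulus read; Read-out: peak-minus-minimum fluorescence over initial fluorescence, negative-control normalized, B-scored.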
KCNQ1 inh: inhibitors of human KCNQ1 channel, primary screen, cell-based, thallium flux, high-throughput. CHO-K1 KCNQ1, FluxOR thallium flux fluorescence; active compounds read high. B-score at 10 µM. hit rate 1.3% among 310,000. AID 2642, 2010;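 active means compounds whose thallium flux B-score, printed positive for inhibition, exceeds three library SD while starting fluorescence stays within three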;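 further: channel opened by potassium depolarization with thallium stimulus after 20 min compound exposure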
Cl transport mod: KCC2 cotransporter modulators, thallium flux, primary screen, cell-based, HEK293 KCC2, FluoZin-2 fluorescence, MLSMR; Solute carrier family 12 member 5 (Homo sapiens), Q9H2X9; KCC2 cells, thallium flux FluoZin-2 fluorescence; B-score of Tl+ flux slope (higher = more flux/activation; lower = inhibition) at 10 µM; hit rate 2.2% among 190,000; AID 1456, 2008;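 active means thallium flux slope and its plate-corrected score both differing from the plate sample mean at a set confidence after two filtering rounds, in either direction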;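 further: slope of fluorescence scaled to starting intensity during 10 to 20 s after thallium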
KCNK3 block: human KCNK3 channel inhibitors, primary screen, CHO cells, FluxOR thallium flux, B-score; B-score at 10 µM; FluxOR fluorescence; active compounds read low; hit rate 0.84% among 340,000; AID 602410, 2012; Potassium channel subfamily K member 3 (Homo sapiens), O14649;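 active means B-score under library mean minus 4 SD, starting fluorescence ratio at most library mean plus 5 SD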;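 further: more negative B-score means stronger inhibition of thallium flux through KCNK3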
hERG protect: hERG rescue from dofetilide block, primary screen, cell-based, CHO-hERG, FluxOR thallium flux, dofetilide IC70. dofetilide IC70 present. activation (rescue from dofetilide block), less the hit threshold, % at 10 µM. hit rate 0.51% among 310,000;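 active means activation above the mean of controls blocked by dofetilide plus 5 SD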;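 further: thallium influx through hERG after potassium depolarization seen as dye fluorescence rise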
KCNK9 block: KCNK9 potassium channel inhibitors, primary screen, HEK293 cells, thallium flux; FluxOR thallium flux fluorescence; active compounds read low; Potassium channel subfamily K member 9 (Homo sapiens), Q9NPC2; B-score at 10 µM; hit rate 1.2% among 310,000;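 active means ratio B-score over 3 SD below the library mean, with starting fluorescence within 5 SD of its mean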;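 further: negative B-score means less thallium flux so channel inhibition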
KCC2 sec1: KCC2 modulators in sodium-free buffer, confirmation, cell-based, HEK293 KCC2, thallium flux, secondary assay; shares compounds with Cl transport mod; FluoZin2 fluorescence; active compounds read high; normalised thallium flux (F/F0 slope) at 10 µM; hit rate 15% among 3,700; AID 1713, 2009;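 active means thallium flux slope above the same plate's solvent-only control mean plus 3 SD; inconclusive means the two replicate wells disagree; inactive means no significant difference from solvent-only control wells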
KCC2 bumet counter: thallium flux persisting under bumetanide in KCC2 cells, confirmation, counter-screen for KCC2 modulator project, cell-based, HEK293 KCC2, FluoZin2, secondary assay 3; shares compounds with Cl transport mod; HEK293-KCC2 + bumetanide/ouabain; active compounds read high; normalized thallium flux at 10 µM; hit rate 49% among 3,700;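 active means thallium entry rate above the same plate's blocked-transporter control wells by more than 3 SD; inconclusive means the two repeat wells disagree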;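 further: raw slope of fluorescence over initial fluorescence between 10 and 20 s after thallium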
KCC2 secondary2: KCC2 modulators without ouabain present, confirmation, cell-based, HEK293 KCC2, thallium flux, FluoZin2, secondary assay 2; hit rate 23% among 3,700; shares compounds with Cl transport mod; normalized thallium flux at 10 µM; thallium flux FluoZin2 fluorescence; actives lie on both sides; F/F0 rise rate, 10–20 s post-thallium;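 active means thallium flux slope more than 3 SD above or below the plate's solvent-only control mean, mostly below; inconclusive means the two repeat wells disagreed; inactive means no significant shift from solvent-only controls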;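 further: raw slope with 0.1% DMSO as baseline and bumetanide as block control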
HEK293 Tl flux: thallium flux modulation in parental HEK cells, confirmation, counter-screen for KCC2 modulator project, cell-based, counterscreen 1; shares compounds with Cl transport mod; HEK293 parental cells, thallium flux FluoZin2, ouabain; baseline-ratio fluorescence slope, 10–20 s after thallium; thallium flux rate (normalised fluorescence) at 10 µM; AID 1716, 2009; hit rate 46% among 3,700;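 active means thallium flux rate significantly above the same plate's solvent-only control wells, beyond their mean plus 3 SD; inconclusive means the two replicate wells gave conflicting results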
KCC2 retest ouab: KCC2 inhibitors and activators, ouabain retest, confirmation, HEK-KCC2 cells. shares compounds with Cl transport mod. HEK293-KCC2, thallium flux FluoZin2 fluorescence; bidirectional: low = inhibitor, high = activator. raw Tl+ flux slope (below DMSO = inhibition, above = activation) at 10 µM. hit rate 48% among 3,700;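 active means thallium flux slope beyond 3 SD from same-plate DMSO control mean in most replicates, usually higher, sometimes lower; inconclusive means repeat tests gave conflicting results; inactive means no significant difference from controls in most replicates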;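 further: slope of initial-normalized fluorescence between seconds 10 and 20 after thallium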
HEK counter2: native HEK Tl+ uptake effects, second counter-screen – HEK cells, counterscreen 2, counter-screen for KCC2 modulator project, confirmation. shares compounds with Cl transport mod. HEK293 parental, thallium flux FluoZin-2 fluorescence slope. thallium flux slope at 10 µM. hit rate 33% among 3,700;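 active means thallium flux slope above the same plate's solvent-control mean plus 3 SD in both duplicate wells; inconclusive means duplicate wells that disagreed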;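 further: run without ouabain in cells lacking the KCC2 cotransporter; slope of fluorescence scaled to its starting value between 10 and 20 s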
The depositor's hits bear a star; i = inactive; ? = inconclusive; . = not tested or not shown.

SMILES	KCNQ1 act	KCNQ1 inh	Cl transport mod	KCNK3 block	hERG protect	KCNK9 block	KCC2 sec1	KCC2 bumet counter	KCC2 secondary2	HEK293 Tl flux	KCC2 retest ouab	HEK counter2
Cc1ccc(/C=N/n2c(C3CCCCC3)n[nH]c2=S)s1	i	i	7.3*	i	-4	i	0.011	0.022*	0.033	0.011*	0.027	?
Cc1cc(/C=C2\SC(=S)NC2=O)c(C)n1-c1ccccc1	i	i	24*	i	2	i	0.011	0.047*	0.036	0.029*	?	0.013*
O=C(Nc1nnc(-c2ccc(F)cc2)o1)c1cccc([N+](=O)[O-])c1	i	i	48*	i	-6	i	0.033*	0.09*	0.044*	?	0.072*	0.023*
CCn1nnc2c(=O)oc3ccccc3c21	i	i	-4.3	i	-5	i	.	.	.	.	.	.
COc1cc(/C=N/n2cc(-c3ccccc3)[nH]c2=S)cc(OC)c1O	i	i	0.33	i	-15	i	.	.	.	.	.	.
CC(C)Oc1ccc(C(CC(=O)O)Cc2ccccc2)cc1 (configuration not stated)	i	i	.	i	0	i	.	.	.	.	.	.
CC(=O)Nc1nc2cc3c(cc2s1)OCCO3	i	i	.	i	-1	i	.	.	.	.	.	.
CCOC(=O)c1cn(CC)c2cc(N3CCSCC3)c(F)cc2c1=O	i	i	8*	i	-3	i	0.0065	0.0041	0.032	0.0075	0.019	0.01
NNc1nc2sc3c(c2c(=O)n1Cc1ccccc1)CCC3	i	i	4.1*	i	-3	i	0.012	0.017*	0.037	?	?	0.012
Cc1ccc(-n2[nH]c(C)c(C=Nc3ccc(C)cn3)c2=O)cc1	i	i	9.4*	i	-6	i	0.011	0.02*	0.033	0.022*	?	0.014*
COc1ccc(C)cc1S(=O)(=O)Nc1ccc2c(c1)N(C(C)=O)CCC2	i	i	.	i	-17	i	.	.	.	.	.	.
CCc1ccc(Nc2nnc(SCC(=O)Nc3sccc3C(N)=O)s2)cc1	i	i	-4.9*	i	-6	i	0.0054	0.0047	0.023*	0.0069	?	0.011
COc1ccccc1CC(=O)N1CCCc2cc(C)ccc21	i	i	.	i	-3	i	.	.	.	.	.	.
CCCOc1ccc(C(=O)NNC(=S)NC(=O)c2ccco2)cc1	12*	i	97*	i	18*	i	0.007	0.0048	0.084*	0.086*	?	0.084*
Cc1nn(C)c(C)c1NC(=O)CSc1nc(C2CC2)nc2c1cnn2-c1ccccc1	i	i	-0.56	i	-16	i	.	.	.	.	.	.
Cc1ccc(-c2n[nH]c(=S)n2/N=C/c2cccn2C)cc1	i	i	5.2*	i	-6	i	0.012	0.031*	0.034	0.0093*	0.026	0.011*
Cc1ccc(N2C(=O)C3Sc4[nH]c(=O)sc4C(c4ccccc4)C3C2=O)cc1 (configuration not stated)	.	.	-10*	i	.	.	0.0074	0.011*	0.023*	0.01*	0.0098*	0.011
CCOc1cc(CNS(=O)(=O)c2ccc3c(c2)CC(=O)N3C)cc(OCC)c1OCC	i	i	.	i	-7	i	.	.	.	.	.	.
CCC(=O)N1N=C(c2ccc(NS(=O)(=O)c3ccccc3)cc2)CC1c1ccco1 (configuration not stated)	.	.	.	i	.	.	.	.	.	.	.	.
Cc1cc(NC(=O)CSc2nc3cc(Cl)ccc3s2)no1	i	i	0.85	i	-2	i	.	.	.	.	.	.
Cc1c(Nc2nc(-c3ccc(Cl)cc3)cs2)c(=O)n(-c2ccccc2)n1C	i	i	-4.5*	i	-8	i	0.0065	0.0052	0.024*	0.0058*	0.014*	?
O=C(NC(=S)N1CCN(c2ccc(F)cc2)CC1)c1cccs1	13*	i	32*	i	15*	i	0.012*	0.12*	0.11*	0.12*	0.11*	0.11*
FC(F)(F)c1ccc(Cl)c(NC(=S)N/N=C/c2ccccc2C(F)(F)F)c1	i	i	4.9*	i	-2	i	0.0073	0.014*	?	0.014*	?	0.013*
Cc1cnc(NC(=O)CSc2nnc(Cc3ccccc3)o2)s1	i	i	-4.4*	i	-6	i	0.0074	0.0051	0.021*	0.0081	?	0.011
CCN(C(=O)COC(=O)c1ccccc1Oc1ccccc1)c1c(N)n(Cc2ccccc2)c(=O)[nH]c1=O	.	.	.	i	.	.	.	.	.	.	.	.
Cc1cc(/C=C2\SC(=S)NC2=O)cc(C)c1O	i	i	7.6*	i	-5	i	0.006	0.036*	0.027	0.02*	0.027*	0.02*
Cc1noc(C)c1S(=O)(=O)N(C)C[C@H]1Oc2ccc(NS(=O)(=O)c3ccccc3)cc2C(=O)N([C@H](C)CO)C[C@@H]1C	.	.	.	i	.	.	.	.	.	.	.	.
